# From ChEMBL document CHEMBL5303300, “EUbOPEN Chemogenomics Library - Multiplex” (2023)
# Values joined by “and” are separate entries in the source; they are usually repeats but may differ in a detail not shown here. Identical values can stand only once.
# How the values were obtained:
# HEK-293T = assay: Multiplex assay against HEK293T; type: toxicity, cell-based; details: human, number of replicates 2
# In short: (§1)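 Live cells were stained at seeding with Hoechst33342, BioTracker Green Microtubule Cytoskeleton Dye, MitoTracker Red and Annexin V Alexa Fluor 680. Following compound addition, they were imaged on a CQ1 microscope at 37°C and 5% CO2 and gated by CellPathfinder machine learning into Hoechst high-intensity objects or normal cells, with normal cells split into healthy, pyknosed or fragmented nuclei and pyknosed cells into mitotic or apoptotic. Tubulin, mitochondrial-mass and membrane-permeability phenotypes are per cents of healthy-nucleus cells.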
# U2OS = assay: Multiplex assay against U2OS; type: toxicity, cell-based; details: human, number of replicates 2; in short: as §1
# [1] = 24 h, 1 µM, compound concentration 1 uM
# [2] = 24 h, 10 µM, compound concentration 10 uM
# [3] = 48 h, 1 µM, compound concentration 1 uM
# [4] = 48 h, 10 µM, compound concentration 10 uM
# [5] = 12 h, 1 µM, compound concentration 1 uM
# [6] = 12 h, 10 µM, compound concentration 10 uM
smiles,measurement,setting,value
Fc1cccc(-n2cnc3c(NCc4nc5ccc(F)c(F)c5[nH]4)nc(N4CCOCC4)nc32)c1,Population Mitochondria Different-Phenotype (%),HEK-293T; [1],75% and 72%
same,Population Mitotic Cells (%),HEK-293T; [1],34% and 22%
same,Population Normal (%),HEK-293T; [1],77% and 75%
same,Population Pyknosed Nuclei (%),HEK-293T; [1],12% and 35%
same,Population Tubulin-Different-Phenotype (%),HEK-293T; [1],88% and 80%
same,Total Cell Count,HEK-293T; [1],263 and 293
same,Population Apoptotic (%),HEK-293T; [2],82% and 62%
same,Population Fragmented Nuclei (%),HEK-293T; [2],3% and 2%
same,Population Healthy Nuclei (%),HEK-293T; [2],85% and 88%
same,Population Hoechst High Intensity Objects (%),HEK-293T; [2],13% and 15%
same,Population Membrane Permeable-Phenotype (%),HEK-293T; [2],1% and 2%
same,Population Mitochondria Different-Phenotype (%),HEK-293T; [2],83% and 82%
same,Population Mitotic Cells (%),HEK-293T; [2],17% and 37%
same,Population Normal (%),HEK-293T; [2],86% and 84%
same,Population Pyknosed Nuclei (%),HEK-293T; [2],10% and 8%
same,Population Tubulin-Different-Phenotype (%),HEK-293T; [2],93% and 94%
same,Total Cell Count,HEK-293T; [2],366 and 334
same,Population Apoptotic (%),HEK-293T; [3],69% and 80%
same,Population Fragmented Nuclei (%),HEK-293T; [3],5% and 7%
same,Population Healthy Nuclei (%),HEK-293T; [3],82% and 60%
same,Population Hoechst High Intensity Objects (%),HEK-293T; [3],23% and 24%
same,Population Membrane Permeable-Phenotype (%),HEK-293T; [3],1% and 3%
same,Population Mitochondria Different-Phenotype (%),HEK-293T; [3],84% and 70%
same,Population Mitotic Cells (%),HEK-293T; [3],30% and 19%
same,Population Normal (%),HEK-293T; [3],76% and 75%
same,Population Pyknosed Nuclei (%),HEK-293T; [3],11% and 32%
same,Population Tubulin-Different-Phenotype (%),HEK-293T; [3],88% and 73%
same,Total Cell Count,HEK-293T; [3],251 and 297
same,Population Apoptotic (%),HEK-293T; [4],89% and 85%
same,Population Fragmented Nuclei (%),HEK-293T; [4],4% and 5%
same,Population Healthy Nuclei (%),HEK-293T; [4],85% and 83%
same,Population Hoechst High Intensity Objects (%),HEK-293T; [4],13% and 16%
same,Population Membrane Permeable-Phenotype (%),HEK-293T; [4],1% and 0%
same,Population Mitochondria Different-Phenotype (%),HEK-293T; [4],92%
same,Population Mitotic Cells (%),HEK-293T; [4],10% and 14%
same,Population Normal (%),HEK-293T; [4],86% and 83%
same,Population Pyknosed Nuclei (%),HEK-293T; [4],10%
same,Population Tubulin-Different-Phenotype (%),HEK-293T; [4],96% and 94%
same,Total Cell Count,HEK-293T; [4],333 and 303
same,Population Fragmented Nuclei (%),U2OS; [5],13%
same,Population Healthy Nuclei (%),U2OS; [5],59% and 53%
same,Population Hoechst High Intensity Objects (%),U2OS; [5],0%
same,Population Membrane Permeable-Phenotype (%),U2OS; [5],2% and 5%
same,Population Mitochondria Different-Phenotype (%),U2OS; [5],5% and 0%
same,Population Normal (%),U2OS; [5],99% and 100%
same,Population Pyknosed Nuclei (%),U2OS; [5],27% and 32%
same,Population Tubulin-Different-Phenotype (%),U2OS; [5],68% and 31%
same,Population Apoptotic (%),U2OS; [6],86% and 90%
same,Population Hoechst High Intensity Objects (%),U2OS; [6],0%
same,Population Membrane Permeable-Phenotype (%),U2OS; [6],33% and 45%
same,Population Mitochondria Different-Phenotype (%),U2OS; [6],33% and 52%
same,Population Mitotic Cells (%),U2OS; [6],13% and 9%
same,Population Normal (%),U2OS; [6],100% and 99%
same,Population Pyknosed Nuclei (%),U2OS; [6],41% and 57%
same,Population Tubulin-Different-Phenotype (%),U2OS; [6],100% and 78%
same,Population Apoptotic (%),U2OS; [1],63% and 97%
same,Population Fragmented Nuclei (%),U2OS; [1],8% and 19%
same,Population Healthy Nuclei (%),U2OS; [1],14% and 15%
same,Population Hoechst High Intensity Objects (%),U2OS; [1],5% and 3%
same,Population Membrane Permeable-Phenotype (%),U2OS; [1],12% and 28%
same,Population Mitochondria Different-Phenotype (%),U2OS; [1],12% and 23%
same,Population Normal (%),U2OS; [1],95% and 96%
same,Population Pyknosed Nuclei (%),U2OS; [1],77% and 64%
same,Population Tubulin-Different-Phenotype (%),U2OS; [1],37% and 73%
same,Population Apoptotic (%),U2OS; [2],90% and 94%
same,Population Hoechst High Intensity Objects (%),U2OS; [2],0% and 1%
same,Population Mitochondria Different-Phenotype (%),U2OS; [2],100% and 69%
same,Population Mitotic Cells (%),U2OS; [2],9% and 5%
same,Population Normal (%),U2OS; [2],100% and 98%
same,Population Pyknosed Nuclei (%),U2OS; [2],55% and 76%
same,Population Tubulin-Different-Phenotype (%),U2OS; [2],100% and 65%
same,Population Apoptotic (%),U2OS; [3],87% and 100%
same,Population Fragmented Nuclei (%),U2OS; [3],8% and 21%
same,Population Healthy Nuclei (%),U2OS; [3],2% and 8%
same,Population Hoechst High Intensity Objects (%),U2OS; [3],6%
same,Population Membrane Permeable-Phenotype (%),U2OS; [3],100% and 42%
same,Population Mitotic Cells (%),U2OS; [3],12% and 0%
same,Population Normal (%),U2OS; [3],93%
same,Population Pyknosed Nuclei (%),U2OS; [3],89% and 70%
same,Population Tubulin-Different-Phenotype (%),U2OS; [3],100% and 94%
same,Population Apoptotic (%),U2OS; [4],100% and 99%
same,Population Healthy Nuclei (%),U2OS; [4],4% and 10%
same,Population Hoechst High Intensity Objects (%),U2OS; [4],0%
same,Population Membrane Permeable-Phenotype (%),U2OS; [4],100% and 60%
same,Population Mitochondria Different-Phenotype (%),U2OS; [4],50% and 93%
same,Population Mitotic Cells (%),U2OS; [4],0%
same,Population Normal (%),U2OS; [4],100%
same,Population Pyknosed Nuclei (%),U2OS; [4],46% and 81%
same,Population Tubulin-Different-Phenotype (%),U2OS; [4],100% and 73%
